Published values from different studies.
Lines come from different studies, so protocols differ.
Target: Tyrosine-protein kinase ZAP-70 (ZAP70, Homo sapiens, UniProt P43403)
Sequence (P43403 1-619, as in one of the studies): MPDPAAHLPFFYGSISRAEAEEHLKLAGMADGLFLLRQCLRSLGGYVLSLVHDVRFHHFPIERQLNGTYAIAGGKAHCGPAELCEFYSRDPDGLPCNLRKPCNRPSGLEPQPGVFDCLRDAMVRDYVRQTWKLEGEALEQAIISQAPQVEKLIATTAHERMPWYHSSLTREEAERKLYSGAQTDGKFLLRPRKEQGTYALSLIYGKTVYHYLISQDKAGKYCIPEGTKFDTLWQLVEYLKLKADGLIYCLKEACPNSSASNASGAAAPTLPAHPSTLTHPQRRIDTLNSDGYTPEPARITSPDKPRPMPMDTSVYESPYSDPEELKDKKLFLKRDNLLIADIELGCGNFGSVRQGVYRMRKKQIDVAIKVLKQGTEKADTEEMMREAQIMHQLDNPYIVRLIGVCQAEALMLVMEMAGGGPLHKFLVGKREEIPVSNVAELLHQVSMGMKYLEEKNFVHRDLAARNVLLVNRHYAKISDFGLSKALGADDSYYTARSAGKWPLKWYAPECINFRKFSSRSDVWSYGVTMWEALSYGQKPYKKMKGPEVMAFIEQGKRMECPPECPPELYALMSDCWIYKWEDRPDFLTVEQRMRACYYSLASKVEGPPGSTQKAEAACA

c1nc2c(Nc3ccc4c(c3)OCCO4)nc(Nc3ccc4c(c3)OCCO4)nc2[nH]1  activity vs control (enzyme activity, inhibitor; 10 µM): 62%
N#CCCc1ccc2c(c1)-c1[nH]c3ccc([N+](=O)[O-])cc3c1CC(=O)N2  remaining signal (cell-free assay; 0.5 µM): 106%
FC(F)(F)Oc1cccc(-c2cnc3ccc(-c4ccncc4)nn23)c1  activity vs control (enzyme activity, inhibitor, radiometric; 5 µM): 104%
C[C@@H]1CN(c2cc(-c3n[nH]c4ccc(OC5(C)CC5)cc34)ncn2)C[C@H](C)O1  remaining binding (cell-free assay, competition with immobilised ligand; 0.1 µM): 83%
CC/C(=N\NC(=O)NCc1cccc(O)c1)c1ccc(O)c(C)c1O  inhibition (enzyme activity, inhibitor; 0.1 µM): -2.1%
CNCc1ccc(-c2cc(-c3nc(-c4ccc(S(=O)(=O)C(C)C)cc4)cnc3N)on2)cc1  inhibition (enzyme activity, inhibitor; 0.4 µM): 0%
Cc1[nH]c(/C=C2\C(=O)Nc3ccc(F)cc32)c(C)c1C(=O)N[C@H]1CCN(C(=O)N(C)C)C1  remaining activity (enzyme activity, inhibitor; 1 µM): 116%
Cc1ccc(Nc2nccc(N(C)c3ccc4c(C)n(C)nc4c3)n2)cc1S(N)(=O)=O  remaining activity (enzyme activity, inhibitor; 0.5 µM): 92.6%
CNC(=O)c1cc(Oc2ccc(NC(=O)Nc3ccc(Cl)c(C(F)(F)F)c3)cc2)ccn1  inhibition (enzyme activity, inhibitor; 0.3 µM): -1%
COc1cc(/C=C/C(=O)CC(=O)/C=C/c2ccc(O)c(OC)c2)ccc1O  activity vs control (enzyme activity, inhibitor; 1 µM): 108%
O=C(NS(=O)(=O)c1ccc(NCC2CCOCC2)c([N+](=O)[O-])c1)c1ccc(N2CCN(Cc3ccc(C(F)(F)F)cc3-c3ccc(Cl)cc3)CC2)cc1Oc1cnc2[nH]ccc2c1  remaining binding (cell-free assay, competition with immobilised ligand; 1 µM): 82%
CCN(CC)CCNC(=O)c1c(C)[nH]c(/C=C2\C(=O)Nc3ccc(F)cc32)c1C  remaining activity (enzyme activity, inhibitor; 1 µM): 110%
COc1cc(Cl)c(C(=O)N[C@@H](CN[C@H]2CC[C@@H](N)CC2)Cc2ccc(C#N)cc2)cc1-c1ccc(CN[C@H](C)c2ccc(C)cc2)o1  remaining activity (enzyme activity, inhibitor; 1 µM): 93%
CS(=O)(=O)N1CCCC(NC(=O)[C@H](CCC2CCCCC2)NC(=O)c2ccc(CNc3ncnc4c3nnn4-c3ccccc3)cc2)C1 (stereo partly drawn)  remaining binding (cell-free assay, competition with immobilised ligand; 0.1 µM): 100%
O=C(Nc1cnn(-c2csc(C(=O)NC3COC3)c2)c1)Nc1c(F)cccc1Cl  remaining activity (enzyme activity, inhibitor; 5 µM): 104%
CS(=O)(=O)Nc1cccc(-c2csc(NC(=O)CSc3nc4nccnc4c(=O)n3CCc3ccccc3)n2)c1  inhibition (enzyme activity, inhibitor; 10 µM): 9%
COc1cc2ncnc(Nc3ccc(Oc4ccccc4)c(C)c3C)c2cc1OC  inhibition (enzyme activity, inhibitor; 1 µM): -2%
Nc1ncnc2occ(-c3ccc(NC(=O)Nc4cc(C(F)(F)F)ccc4F)cc3)c12  remaining signal (cell-free assay, inhibitor; 20 µM): 2.4%
O=C1Nc2ccc(Cl)cc2C1=Cc1cc(Cl)c(O)c(Cl)c1  remaining signal (cell-free assay; 0.5 µM): 95%
CCN(CC)CCNC(=O)c1c(C)[nH]c(/C=C2\C(=O)Nc3ccc(F)cc32)c1C  inhibition (enzyme activity, inhibitor; 10 µM): 11%
O=C(N[C@H]1CCCCC/C=C\C2C[C@@]2(C(=O)O)NC(=O)[C@@H]2C[C@@H](Oc3ccncc3)CN2C1=O)OC1CCCC1 (stereo partly drawn)  remaining binding (binding, competition with immobilised ligand; 1 µM): 96%
COc1cc(Nc2cnc(C#N)c(O[C@H](C)CN(C)C)n2)ncc1-c1cnn(C)c1  remaining activity (enzyme activity, inhibitor, radiometric; 10 µM): 103%
CC(=O)N1CCC(c2ccc(C(=O)NC(=N)N)cc2C(F)(F)F)CC1  remaining binding (cell-free assay, competition with immobilised ligand; 1 µM): 100%
CC(C)(C)c1nc(-c2cccc(NS(=O)(=O)c3c(F)cccc3F)c2F)c(-c2ccnc(N)n2)s1  remaining activity (enzyme activity, inhibitor, radiometric; 1 µM): 92%
COc1ccc2c(c1)O[C@H](c1ccc(OC)c(OC)c1)C[C@@H]2NC(=O)C1(c2ccc3c(c2)OC(F)(F)O3)CC1  remaining binding (cell-free assay, competition with immobilised ligand; 1 µM): 93%
COc1ccc(COc2ccc(Cc3cnc(N)nc3N)cc2OC)cc1  remaining signal (cell-free assay; 0.5 µM): 94.3%
O=C(Nc1ccc(Oc2ccc(F)cc2)cc1)N1CCc2ncccc2[C@H]1c1ccc(F)cc1  remaining binding (cell-free assay, competition with immobilised ligand; 1 µM): 91%
Cc1sc(C(=O)NC2COC2)cc1-n1cc(NC(=O)Nc2c(F)cccc2Cl)cn1  remaining activity (enzyme activity, inhibitor; 10 µM): 103%
O=C(O)c1cc(-c2ccc(C3CCNCC3)cc2)c2ccc(-c3ccc(C(F)(F)F)cc3)cc2c1  remaining binding (cell-free assay, competition with immobilised ligand; 1 µM): 100%
Cc1cnc(NC2CCOCC2)nc1-n1cnc(C(=O)NC(CN)c2cc(F)cc(Cl)c2)c1 (stereo not drawn)  remaining activity (enzyme activity, inhibitor, radiometric; 1 µM): 115%
